Laboratory results as given in PubChem BioAssay AID588485 (Southern Research Specialized Biocontainment Screening …, 2011).
Several values for one entry are separate records, joined by “and”; a condition that tells them apart may be missing. Equal entries are not always repeated. Activity calls are given as the source filed them.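 The calls were made as follows: active = CPE inhibition of 50% or more; inactive = the rest.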

Experiments:
[1] = test system: HEp-2 RSV Long CPE inhibition, luminescence viability; assay: RSV cytopathic effect inhibition in HEp-2 cells, dose response, cell-based, synthesized compounds, set 14 (AID 588485)
Procedure, shortened: (§1)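 test system = HEp-2 human cells infected with RSV strain Long | times = 6 days compound and virus exposure at 37 °C | technique = luminescence-based measurement of virus-induced cytopathic effect | read-out basis = percent CPE inhibition versus controls, IC50 by 4-parameter fit fixed 0/100 | control set = uninfected cell-only wells and infected virus control wells | replication = triplicate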

[2] = as above; conditions: HEp-2 RSV Long CPE inhibition, luminescence viability; at 50 µM (top of the series)
Procedure, shortened: as §1

Row | SMILES | IC50 [1] [nM] | CPE inhibition [2]
1 | COCCCNC(=O)c1ccc(Cn2c(=O)c3ccccc3n(Cc3ccc([N+](=O)[O-])cc3)c2=O)cc1 | 460 | –
2 | O=C(O)c1ccc(Cn2c(=O)n(Cc3ccc(C(=O)NCC4COC4)cc3)c(=O)c3ccccc32)cc1 | – | 0.24% (inactive) and 0.09% (inactive)
3 | CN(C)c1ccc(Cn2c(=O)n(Cc3ccc(C(=O)NCC4COC4)cc3)c(=O)c3ccccc32)cc1 | 1250 | –
4 | CC(C)c1ccc(Cn2c(=O)n(Cc3ccc(C(=O)NCc4ccco4)cc3)c(=O)c3ccccc32)cc1 | 1350 | –
